Measured values as given in publication PMC8908367 (ACS Omega, 2022).

Key:
[1] = system: T. cruzi CA-I/72 amastigotes; format: cell-based, Trypanosoma cruzi
Outline: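 Test compound in DMSO acoustically spotted into 384-well plates. C2C12 mouse […] (500/well) and CA-I/72 T. cruzi (7500/well; strain kept by weekly C2C12 coculture passage) added together, 72 h at 37 °C, 5% CO2. Fixed in 4% paraformaldehyde/PBS, DAPI 5 μg/mL 1 h, imaged at 10×. Automated host and parasite nuclei counts fitted to CC50 and EC50 curves; SI = CC50/EC50.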

[2] = Host cell toxicity in the high-content imaging assay; format: cell-based; settings: mouse
trypanothione reductase = settings: cited from earlier work
[3] = system: T. cruzi intracellular parasite; settings: cited from earlier work

What does the source list for `O=C(Cn1ccnc1[N+](=O)[O-])NCc1ccccc1` [Benznidazole]?
SI (Selectivity Index = CC50/EC50) ([1]; CC50 C2C12 / EC50 T. cruzi CA-I/72): >22; EC50 ([1]; Trypanosoma cruzi, C2C12, 72 h, read-out: EC50, inhibition of T. cruzi amastigote replication): 2200 ± 1.3 nM; CC50 at 72 h [2]: > 50000 nM

For `C=C1C(=O)[C@H]2O[C@]23C[C@H]2CC(C)(C)[C@H](O)[C@H]2[C@]13C` [hypnophilin], which “inhibition of trypanothione reductase” value (trypanothione reductase) is on record?
Its value is “potent inhibitor”.

And the “activity against the intracellular parasite in vitro” value [3]?
Its value is “showed activity”.
